Shown are actives, neighbours in structure and some others; about 4.3% of the full set was active somewhere.
NF-kB expr up – raises NF-kB expression in human neuronal cells. fold change at 12.5 µM. AID 1239. 1.6% of 190,000 active. NF-kB reporter expression; active compounds read high; in the data active means fold change above about 3.3
STAT1 activator – STAT1 signaling activation. NIH 3T3 STAT1-luciferase reporter, IFN-gamma, luminescence; 100% = IFN-gamma alone, no compound. activation (% of control), % at 5.5 µM. 2.6% of 200,000 active;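 active means activation above the screen-wide mean activation plus 3 SD, cut at about 130% in these data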
FLuc stim CS – firefly luciferase counter-screen for stimulation assays. P08659. ATPlite luciferase biochemical, luminescence, 10 min; 0 = ATP-free wells, 1 = DMSO control. activation factor at 10 µM. 200,000 tested, under 10 active;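 active means luciferase activation factor, scaled between plate controls, of at least 2 with compound at 10 µM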
Target sequence (P08659 whole entry, looked up): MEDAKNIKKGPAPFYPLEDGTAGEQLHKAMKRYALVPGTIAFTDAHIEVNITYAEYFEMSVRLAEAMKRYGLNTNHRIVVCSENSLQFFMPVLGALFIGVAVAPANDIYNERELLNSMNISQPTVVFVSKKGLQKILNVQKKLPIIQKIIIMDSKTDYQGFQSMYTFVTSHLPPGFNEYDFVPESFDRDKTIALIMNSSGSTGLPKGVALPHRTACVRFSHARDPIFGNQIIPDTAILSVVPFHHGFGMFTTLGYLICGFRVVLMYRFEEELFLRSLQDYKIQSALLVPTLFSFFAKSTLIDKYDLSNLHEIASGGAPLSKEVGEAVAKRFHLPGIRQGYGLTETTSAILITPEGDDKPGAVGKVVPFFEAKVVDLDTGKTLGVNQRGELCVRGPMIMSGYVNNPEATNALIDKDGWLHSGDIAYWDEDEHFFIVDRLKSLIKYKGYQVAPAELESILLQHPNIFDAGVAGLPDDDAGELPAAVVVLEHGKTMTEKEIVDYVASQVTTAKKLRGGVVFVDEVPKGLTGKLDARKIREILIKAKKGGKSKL
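System: Luciferase/luciferin detection reagent, cell-free biochemical luciferase assay | Medium: PBS buffer for ATP | Dosing: Test compounds dosed from 2 mM stocks in 100% DMSO | Timing: 10 min at ambient temperature | Signal: Luminescence measurement of luciferase light output | Evaluation: Luciferase activation, seen as luminescence increase over controls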
FLuc inhib CS – counter-screen for luciferase assay inhibitors: firefly luciferase inhibition | P08659 | ATPLite firefly luciferase biochemical luminescence, 10 min | inhibition, % at 10 µM | 1.5% of 200,000 active;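 active means inhibition above about 50% when tested at 10 µM, limit read from the data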
sdo1 growth – compounds rescuing growth of sdo1-depleted yeast, bone marrow failure model | S. cerevisiae sdo1-depleted JHY4D growth rescue, OD600 30 h; active compounds read high; pdr5 snq2 efflux-pump mutant strain | z-score at 10 µM | 0.21% of 140,000 active;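 active means z-score above 3 at both the 24 hr and the 30 hr optical density reads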
APP 5'UTR act – APP 5'UTR luciferase reporter activation | SH-SY5Y APP 5'UTR luciferase reporter, luminescence; zero percent = DMSO vehicle wells | activation, % at 2 µM | 1% of 190,000 active | AID 1276;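 active means activation above a set limit, based on mean plus 3 SD of controls, cut at about 140% in these data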
SDO1 rescue DR – SDO1-depleted yeast growth rescue confirmation; shares compounds with sdo1 growth; S. cerevisiae JHY4D (SDO1-depleted) growth rescue, OD600, 30 h; active compounds read high; efflux-deficient strain, SNQ2 and PDR5 mutated; OD recovery (concentration not given with the values); 44% of 440 active; AID 949;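 active means yeast growth recovered at 30 hours, either rising with dose fitted slope above 0.001 or with average optical density gain above 0.07, some results past the limit were not filed as active; inactive means growth falling with dose or no effect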
STAT1 activ conf – confirmation of STAT1 signaling activators. shares compounds with STAT1 activator. NIH 3T3 STAT1-luciferase reporter, IFN-gamma potentiation, luminescence; 100% = IFN-gamma EC80 alone, no compound. activation (% of control), % at 5.7 µM. 97% of 1,200 active. AID 1262;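 active means activation above a set limit carried over from the earlier primary STAT1 screen, cut at about 140% in these data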
NFkB act STAT1ct – counter-screen for STAT1 activators: NF-kappaB activation; activation (% of control), % at 5.7 µM; 43% of 1,200 active; shares compounds with STAT1 activator; HEK293T NF-kB luciferase reporter, TNF-alpha stimulated, luminescence; 100% = TNF-alpha with vehicle only;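 active means activation above the mean of solvent-only control wells plus 3 SD, set per campaign, cut at about 130% in these data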;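 further: TNF-alpha given at a submaximal dose yielding about 80% of full reporter signal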
STAT3 act STAT1c – human STAT3 activation in STAT1 activator counter-screen. 46% of 1,200 active. shares compounds with STAT1 activator. U3A cells STAT3-luciferase reporter, IL-6, luminescence; cells lack STAT1; 100 = IL-6 alone, no compound effect. activation (% of control), % at 5.7 µM;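 active means activation above the solvent-only control well mean plus 3 SD, set per plate batch, cut at about 110% in these data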;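 further: higher means more STAT3 reporter activation so hits are non-selective activators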
Numbers stand for hits; . = inactive; / = no result shown.

SMILES	NF-kB expr up	STAT1 activator	FLuc stim CS	FLuc inhib CS	sdo1 growth	APP 5'UTR act	STAT1 activ conf	NFkB act STAT1ct	STAT3 act STAT1c	others
N/C(=N\[N+](=O)[O-])NCCCC(NC(=O)CNC(=O)c1ccccc1)C(=O)O (stereo unspecified)	.	.	.	.	/	.	/	/	/
CN1CCc2nc3ccc(F)cc3c(C(N)=O)c2C1	.	.	.	.	.	.	/	/	/
COc1ccc(-c2cc(=Nc3ccccc3)c3cc(C)ccc3o2)cc1	8.59	165.1	.	.	.	.	143.4	.	.
COc1ccc(-c2cc(=NCCC(=O)O)c3cc(C)ccc3o2)cc1	3.7	153.4	.	.	/	144.8	154.0	.	.
CC1CCN(CC(=O)c2ccc3c(c2)OCCO3)CC1	.	138.8	.	.	/	146.4	/	/	/
O=C(c1cc2c(s1)-c1ccccc1OC2)N1CCC2(CC1)OCCO2	3.85	158.2	.	.	.	142.4	195.6	133.8	118.8
COc1cc(C=C2C(=O)NC(=O)NC2=O)ccc1OCc1ccc([N+](=O)[O-])cc1	3.42	152.0	.	52.3	/	.	174.6	136.2	121.5
CC(C)(C)NC(=O)C1CC2CCCCC2CN1 (stereo unspecified)	.	.	.	.	/	.	/	/	/
COc1ccc(-c2cc(=O)c3c(OC)c(OC)c(OC)cc3o2)cc1	.	.	.	.	/	.	/	/	/
CCOC(=O)c1cc(CC)sc1/N=C/c1c(O)[nH]c(=S)[nH]c1=O	.	.	.	.	13.9	.	/	/	/	SDO1 rescue DR=.
O=C1NC(=O)C(=Cc2ccc(Oc3ccc([N+](=O)[O-])cc3)cc2)C(=O)N1	.	.	.	.	/	.	/	/	/

Compound activity (PubChem BioAssay)
